Measurements taken from ChEMBL document CHEMBL1156918, “5-Modified-2'-dU and 2'-dC as mutagenic anti HIV-1 proliferation agents: synthesis and activity” (J Med Chem, 2010).
Activity calls are given as the source filed them. The rule behind the calls is not given here.

Legend:
[1] = Cytotoxicity against human MT4 cells by MTT assay; format: cell-based
Procedure, shortened: (§1)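 Uninfected cells grown at 37 °C, 5% CO2, in RPMI 1640 with 10% FCS, penicillin, streptomycin and glutamine, were incubated with a range of compound concentrations (up to 200 μM), run alongside the 5-day antiviral assay. Viability was read as MTT reduction to formazan by OD at 540 nm. CC50 was taken from a median effect plot of the dose-effect data.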

[2] = test system: Human immunodeficiency virus 1; assay: Antiviral activity against HIV1 LAI in human CEM-SS cells assessed as RT activity after 5 days by single passage assay; format: functional, organism-based; details: Human immunodeficiency virus 1, LAI, 120 h
Procedure, shortened: (§2)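 CEM-SS cells kept in RPMI 1640 with 10% FCS, penicillin, streptomycin and glutamine at 37 °C, 5% CO2. Infected with HIV-1 LAI at 20 TCID50, 30 min adsorption, washed, resuspended at 10^5 cells/mL with serial compound dilutions. After 5 days, RT activity in the medium was measured. IC50 came from a median-effect plot. AZT was the positive control. Run twice.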

[3] = test system: Human immunodeficiency virus 1; assay: Antiviral activity against HIV1 3B in human MT4 cells assessed as RT activity after 5 days by single passage assay; format: functional, organism-based; details: Human immunodeficiency virus 1, 3B, MT4, 120 h
Procedure, shortened: as §2, with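 “MT-4” for “CEM-SS”, “IIIB” for “LAI”, “5” for “20”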

[4] = Cytotoxicity against human CEM-SS cells by MTT assay; format: cell-based; procedure, shortened: as §1
[5] = test system: Human immunodeficiency virus 1; assay: Antiviral activity against HIV1 LAI in human CEM-SS cells assessed as RT activity after 4 to 8 serial passages with uninfected cells by serial passage experiment; format: functional, organism-based
Procedure, shortened: (§3)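 HIV-1 LAI at multiplicity 0.01 added to 2.5×10^5 CEM-SS cells in RPMI, 4 h at 37 °C. Cells washed twice in PBS, resuspended in 1 mL medium with or without analogue at 200 μM (100 μM where cytotoxicity required). Every 4 days an equal supernatant volume went to fresh CEM-SS cells, for eight cycles. RT activity in supernatants read at each passage.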

[6] = test system: Human immunodeficiency virus 1; assay: Antiviral activity against HIV1 LAI in human CEM-SS cells assessed as RT activity after 4 serial passages with uninfected cells by serial passage experiment; format: functional, organism-based; procedure, shortened: as §3
[7] = test system: Human immunodeficiency virus 1; assay: Antiviral activity against HIV1 LAI in human CEM-SS cells assessed as RT activity after 8 serial passages with uninfected cells by serial passage experiment; format: functional, organism-based; procedure, shortened: as §3
[8] = test system: Human immunodeficiency virus 1; assay: Induction of mutation in HIV1 LAI in human CEM-SS cells after 7 passages with uninfected cells; format: functional, organism-based

Compound | CC50 [1] | IC50 [2] | IC50 [3] | CC50 [4] | Activity [5] | Activity [6] | Activity [7] | Activity [8]
NC(=O)c1cn([C@H]2C[C@H](O)[C@@H](CO)O2)c(=O)nc1N | > 200 µM | > 200 µM | > 200 µM | > 200 µM | – | – | – | –
NC(=O)Cn1c(=O)ccn([C@H]2C[C@H](O)[C@@H](CO)O2)c1=O | > 200 µM | > 200 µM | > 200 µM | > 200 µM | – | – | – | –
O=c1[nH]c(=O)n([C@H]2C[C@H](O)[C@@H](CO)O2)cc1CO | 130 µM | 30 µM | > 130 µM | 120 µM | Active | inactive | Active | –
NC(=O)Cc1cn([C@H]2C[C@H](O)[C@@H](CO)O2)c(=O)[nH]c1=O | > 200 µM | > 200 µM | > 200 µM | > 200 µM | Active | inactive | Active | inactive
Nc1nc(=O)n([C@H]2C[C@H](O)[C@@H](CO)O2)cc1CO | > 200 µM | 24 µM | > 200 µM | > 200 µM | Active | inactive | – | –
O=c1[nH]c(=O)n([C@H]2C[C@H](O)[C@@H](CO)O2)cc1O | > 200 µM | > 200 µM | > 200 µM | > 200 µM | – | – | – | –
NC(=O)Cc1cn([C@H]2C[C@H](O)[C@@H](CO)O2)c(=O)nc1N | > 200 µM | > 200 µM | > 200 µM | > 200 µM | – | – | – | –
NC(=O)c1cn([C@H]2C[C@H](O)[C@@H](CO)O2)c(=O)[nH]c1=O | > 200 µM | > 200 µM | > 200 µM | > 200 µM | Active | inactive | – | inactive
Cc1cn([C@H]2C[C@H](N=[N+]=[N-])[C@@H](CO)O2)c(=O)[nH]c1=O [ZIDOVUDINE] | > 1 µM | – | 0.018 µM | > 1 µM | – | – | – | –
